The RNAGym collection of RNA variant scans (doi:10.1126/science.aae0568)
Fewer inactive variants are shown than the library holds.

B1: tRNA (parent)
chain: GUUCCGUUGGCGUAAUGGUAACGCGUCUCCCUCCUAAGGAGAAGACUGCGGGUUCGAGUCCCGUACGGAACG

Variants of: B1
Assay: yeast fitness relative to wild type (ratio to wild type); higher = fitter; tRNA-Arg(CCU), competitive growth, 37 C, YPD
Procedure, shortened: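 Changes in genotype frequencies gave Darwinian fitness relative to wild type. Frequencies were read by 100-nucleotide paired-end sequencing of gene amplicons before and after pooled Saccharomyces cerevisiae strains, carrying tRNA-Arg(CCU) gene variants at the native locus, were competed in YPD at 37°C for 24 hours in six replicates. A genotype was kept only with ≥ 100 starting reads, and estimates < 0.5 were set to 0.5.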

Variant | yeast fitness
C22G C27G A45U C49U A57G A70G | ≤ 0.5
U3C C5G C61U | ≤ 0.5
A45U C61G A65C | ≤ 0.5
C4A C22A C29U A69U | ≤ 0.5
C33G A69C A70U | 0.611
U2A U13G A14G U28A A36U A45U A57G | ≤ 0.5
U2A G6C U16C C24U | 0.523
A21U C27G C30A G67A | ≤ 0.5
U7C C33G A37U A40C A69U | 0.533
G12A C24G A43C C62U A65G | 0.636
C11G C24U G48A G67U A69C | ≤ 0.5
A42G C46U G52C C61A | ≤ 0.5
U19C C49U | 0.999
G6A A20C | 0.714
C5U G44C U54C | 0.637
G6C A45U | 0.823
C11U C29U C66U | 0.603
C22G C27A C46U | 0.539
G25A A43C C66A | 0.581
C4G C11G C55U U59C C61A | ≤ 0.5
C27G G39A C46U G68A | ≤ 0.5
U8G U16A C34A A36C U64C C66A | ≤ 0.5
U13A A70G | 0.937
U13A C34G U54A | 0.609

Variant | yeast fitness
C4A C29G C31A G67A | ≤ 0.5
A21U U26A C30G A36C A57G | ≤ 0.5
U2A U3C G6A C66G | ≤ 0.5
A14U C31U C34A U64A | ≤ 0.5
U16A U47C G63A | 0.869
A14G A15C G17A A69C A70G | 0.562
G51A G63A | 0.739
C5U C33G C49A A70C | ≤ 0.5
A36U A40U A65C C66U | ≤ 0.5
A40G C46A C62U | 0.734
G10A C31G | 0.651
A14C U19A A21C C34U G39A | 0.62
U35C U47G C62U A65U | ≤ 0.5
A14C U59A | 0.746
G10C C29A A40U C62G | ≤ 0.5
U16A A21G C27G A57G | ≤ 0.5
C34U | 0.707
C46A C55A | 0.562
G6C U8C A43U U59C | ≤ 0.5
G10C A43C U53A | ≤ 0.5
A36G G58C | 0.943
G9A G10A | 0.577
C4G A43G G51C | ≤ 0.5
C22G C31U | 1

Variant | yeast fitness
G6C A15C | 0.689
A15C A20G G23A C46A C49G A65U A70U | ≤ 0.5
C27G U32A | 0.539
C34G C55A | ≤ 0.5
C11A G12C C33U A43C | ≤ 0.5
U28G C31U C66U | ≤ 0.5
A21U U26C | 0.657
G23C C24G C34G C61U | ≤ 0.5
C5U C29G C33U | ≤ 0.5
C5A A40C G41A C46U G52C | ≤ 0.5
G48A C60U | 0.847
C24G G25C C30G U32C A57G | ≤ 0.5
C5A A20C C22A A36C C55A A69U | ≤ 0.5
G10A A15U G17C A45U C49G A70U | ≤ 0.5
U16C G18A C24G A57C | ≤ 0.5
A15G C27A G44A C62U A65U | ≤ 0.5
U3A A43C C46A G48C | 0.57
U19A A40G C55G A65C | 0.534
C29U C31A U53G | ≤ 0.5
C27G U32C A42C G48C C55G C60U G68C | ≤ 0.5
C4G U7A G10C A20C | ≤ 0.5
U19C C46G A69U | 0.803
C4A G52C | 0.661
C27U C29U C60U A69G | 0.565

Variant | yeast fitness
C46U U59A C61G C66U | 0.649
G12A A40C C61A | ≤ 0.5
C5A A20G U35G G41A G56A A70C | ≤ 0.5
C11U A15C C27A G39C G48A | 0.546
C11A A21U C49A | ≤ 0.5
C5U U19G A21U C29G C61G | ≤ 0.5
G10A A15C A45C C49G | 0.553
C24U C61U A70C | 0.714
U7A C29G A36G | ≤ 0.5
G10A A15G G38C | ≤ 0.5
C4U C31U A43G C61A G63A A65U C66G | 0.575
A21G G25C A69C | 0.744
G9A A36G C66U | 0.77
C4U U7C G23A A40U A42C | ≤ 0.5
C4U A69C | 1.02
C55U G63A C66G | ≤ 0.5
C11G A20C C49G | ≤ 0.5
A40C C62U | 0.863
U7G A14G U35G A43G C55U U59A | ≤ 0.5
G9A U16C C30G C34G A40G C61A C62U G63C | 0.666
C4A C29U | 0.763
C11A A20G G39A G51A U53A G63C | 0.545
G18A A45C C49U C62G C66U | ≤ 0.5
C27U C34U A45G U47C C60G | ≤ 0.5

Variant | yeast fitness
A21G G23C | 0.676
C33U G68A | 0.679
C4U C11A A42G G48C G63U G67A | ≤ 0.5
C22G C46A C62U G63A | 0.651
C22U C29G A40C A57C | ≤ 0.5
C27G C31G U53A G56A G63A | 0.534
C5A C31G G56C G58C G63A | ≤ 0.5
U7G U32C C34G A43U | ≤ 0.5
C5U U8C A43U C66U | ≤ 0.5
G58A C61U | 1.03
U13A C61A G68A | ≤ 0.5
A14G C33A | 0.516
G18A C30U G41C G50A A65C | ≤ 0.5
U3G C11U A70G | 0.576
A14G A21U U59A | ≤ 0.5
G51C C62G | 0.528
G38C G39U C60A | ≤ 0.5
C29U G56C | 0.595
U7C C27U G48A C55A G63A | ≤ 0.5
A57C C66U | 0.652
U8C U64A A65U | 0.553
G6A U8C A14C C61U | ≤ 0.5
C11U U13C C29U A37C G39A C46A | ≤ 0.5
U8G U28G C34A | ≤ 0.5

Variant | yeast fitness
C5U A57G | 0.807
G10C C24G C46U | 0.702
C5U A20G C24G U26G A37C A57G C66A | ≤ 0.5
C5G G50A A69U | 0.742
C5U G51A A65C | ≤ 0.5
G17C C22U U26C C46A G63A | ≤ 0.5
G17A G41U A57C | ≤ 0.5
A36C G41A U53C | 0.56
C11G G63C G67C | ≤ 0.5
C5U A14C G52C A65U | ≤ 0.5
C4U U13C C30G C55U | 0.761
A45G G63A G68A | 0.536
C5U A14G A43G | 0.553
G25C C34G C61U C66G | ≤ 0.5
A21G G41C A69U | 0.682
G25C G56A | 0.962
U8C A36G A70C | 0.644
U3A A42G | 0.73
U13A U32C A65G | 0.705
G6A G17A | 0.633
A36U G39A A42C G50U G63A | 0.535
G9A A40U G51C C66U G67U | ≤ 0.5
U47C C55G | 0.733
C11U C24G C33A A40C G50C | ≤ 0.5

Variant | yeast fitness
G48C G51A | 0.849
G9C C22G C30U | 0.648
A42C G50C C66U | 0.534
C5U C30G C61U | ≤ 0.5
C4U G12C C46U G50A | 0.608
U26G C27U A70U | ≤ 0.5
G44C G48A G51A | 0.985
A14C C66G G68C | ≤ 0.5
U3G A70U | 0.831
U3G A20C G44C U47C C61U | ≤ 0.5
C4G G6A G10C U19A C24G A43G C61G A70U | ≤ 0.5
C11U U16A C60G C62G | ≤ 0.5
G6A C33G C34G G41A G58C A70C | 0.519
C27G G52A C60G A69U A70C | 0.514
C34U G48C | 0.674
U16C A21C G41A G56A | ≤ 0.5
C34U C49U U53C | ≤ 0.5
A20C A40U A43C | 0.699
A15U C27U U47C G68C | ≤ 0.5
G9A G12C C31A C33G A45G C66U G68C | ≤ 0.5
A21G A36G G38C C62G | ≤ 0.5
G25A A43G C49U | 0.94
A15C A36U A57U G67A | ≤ 0.5
